Measured values taken from the EternaBench riboswitch data.

Tested on: MS2 coat protein
Experiment: apparent Kd, MS2 coat protein; higher = weaker binding; RNA-MaP array; tryptophan 2.4 mM where present
Outline: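 In 100 mM Tris-HCl pH 7.5, 80 mM KCl, 4 mM MgCl2, BSA, DTT, yeast tRNA and Tween-20, SNAP-549-labelled MS2 coat protein was titrated from 0.7 or 1.5 nM, doubling to 3 µM, over designs transcribed by stalled E. coli RNA polymerase on Illumina sequencing-chip clusters. This was done first without ligand, then with ligand held constant. After green signal was normalised to red-channel RNA signal and control-cluster median Fmax, the apparent Kd was taken as the median of filtered per-cluster binding-curve fits.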

[1] = designed as: OFF switch for tryptophan, no ligand
[2] = ligand present: tryptophan, designed as: OFF switch for tryptophan
[3] = designed as: ON switch for tryptophan, no ligand
[4] = ligand present: tryptophan, designed as: ON switch for tryptophan

AAUGUAUGGCACAUGAGGAUCACCCAUGUGCGAGGACCGGUACGGCCGCCACUCGGUCGUGGGUUCUUAUUACUAUACAUUAAUG
apparent Kd [1]: 10.7 nM
apparent Kd [2]: 12.3 nM

UUGUGGCGCUCGGCCGCCACUCCGACAUGAGGAUCACCCAUGUUCUACAUGAGGAUCACCCAUGUGAGGACCGGGAGACACUUCC
apparent Kd [1]: 104 nM
apparent Kd [2]: 103 nM

ACAUGUUGGUGGUAUCUACGAAGGCGGAAACGAGGACCGGUACGGCCGCCACUCGGCGACAUGAGGAUCACCCAUGUGGUUAAAA
apparent Kd [1]: 52.6 nM
apparent Kd [2]: 27.5 nM

CUAAUUAAAUCGGCCGCCACUUACUCAUGAGGUAACAACAUGAGGAUCACCCAUGUUUGAGGAUCAAGGACCGGGAUUUAAUUAG
apparent Kd [3]: 28.9 nM
apparent Kd [4]: 18.2 nM

GUUUUGGGAUCGGCCGCCACUACAUGAGGAUCACCCAUGUGGACAAAUAGGGUUUUUAAGCUCGGUAGGACCGGGAUUCGAACAU
apparent Kd [1]: 18.1 nM
apparent Kd [2]: 67.5 nM

CGAAUAUAGACGGCCGCCACUCUACAAACAUGAGGAUCACCCAUGUUCACAUAGUGGAAACACAUGAGGACCGGGUCAUAGGCAU
apparent Kd [3]: 18.5 nM
apparent Kd [4]: 14 nM

UCGUUAUGGUCGGCCGCCACUCGCGGAGAGCAUAGCUCAAACAUGAGGAUCACCCAUGUAUCAUGGAGGACCGGGACCAUAACGU
apparent Kd [3]: 31.9 nM
apparent Kd [4]: 14 nM

UGAUACCAGUCGGCCGCCACUACAUGAGGAUCACCCAUGUAUCCUCAACUGCUAGAUACUAGCAGUAGGACCGGGACUGGUAUCU
apparent Kd [1]: 307 nM
apparent Kd [2]: 1150 nM

GCAUCCUAGUCGGCCGCCACUGCAACAUGAGGAUCACCCAUGUCUGUAUGUGAUCCAUGCAGUAGCAGGACCGGGACUAGGAUGC
apparent Kd [3]: 501 nM
apparent Kd [4]: 130 nM

CGAUAUAUAGCGGCCGCCACUUACUCAUGAGGUAACAACAUGAGGAUCACCCAUGUUUGAGGAUCAAGGACCGGGCUAUGUAUCG
apparent Kd [3]: 27.4 nM
apparent Kd [4]: 18 nM

CAUAUAUAAGCGGCCGCCACUUACUCAUGAGGUAACAACAUGAGGAUCACCCAUGUUUGAGGAUCAAGGACCGGGCUUAUAUAUG
apparent Kd [3]: 28.3 nM
apparent Kd [4]: 18.3 nM

AGAUUCGACACGGCCGCCACUUGUGGUGGAUUAUCCUAUGUCGAACAUGAGGAUCACCCAUGUACAAGGACCGGGUGUUGAGUCU
apparent Kd [1]: 401 nM
apparent Kd [2]: 119 nM

GCAUCCUAGUCGGCCGCCACUGCACGAUCAGUGGCAGAUCGUCAACAUGAGGAUCACCCAUGUAGCAGGACCGGGACUAGGAUGC
apparent Kd [3]: 17.6 nM
apparent Kd [4]: 24.6 nM

AAUACCGGAUCGGCCGCCACUGGUUGGCCCUGUGUACAUGAGGAUCACCCAUGUCCAUCCCAAGCCAGGACCGGGAUCUUUGUGU
apparent Kd [3]: 16.7 nM
apparent Kd [4]: 10.1 nM

CCUAUGCAGUCGGCCGCCACUGAGUCCUCAAUAAUAAAUUAAUAAACAUGAGGAUCACCCAUGUACAGGACCGGGACUGUAUAGG
apparent Kd [1]: 314 nM
apparent Kd [2]: 373 nM

UUCACAUGAUCUGAAUAUACAGAAAAGAAACGAGGACCGGUACGGCCGCCACUCGUGCCGGAAACAUGAGGAUCACCCAUGUGUU
apparent Kd [1]: 24.2 nM
apparent Kd [2]: 22 nM

CGCCACAUGAGGAUCACCCAUGUCUUGGCGCGAGGACCGGUACGGCCGCCACUCGCGUUUCAGUGAGCGCAUGCGUCCUUGGUAU
apparent Kd [1]: 18.3 nM
apparent Kd [2]: 26.1 nM

CACGCACGAUCGGCCGCCACUCAUGUAGCUUACAUGAGGAUCACCCAUGUAUUUUCUUUCUUUUAGAGGACCGGGAUCGUGCGUG
apparent Kd [3]: 24.9 nM
apparent Kd [4]: 16.5 nM

GUCCAAAGGUCGGCCGCCACUGUAGAGUGUGUUCUUUCACAUGAGGAUCACCCAUGUUGUUAUUAUAGGACCGGGAUUGUAGGAC
apparent Kd [1]: 20.4 nM
apparent Kd [2]: 28.1 nM

UAUCUACAUGAAUAGGUUAUUCGAUUAUUUCGAGGACCGGUACGGCCGCCACUCGUUAACAUAUACAUGAGGAUCACCCAUGUUA
apparent Kd [3]: 16.9 nM
apparent Kd [4]: 15.9 nM

ACAUUGCGCUCGGCCGCCACUGCCUUAUGAUUAUAAGGAUUAAUGAACAUGAGGAUCACCCAUGUCAGGACCGGGAGCGAACCAU
apparent Kd [3]: 13.7 nM
apparent Kd [4]: 13.4 nM

AACAUGAGGAUCACCCAUGUUCUCGUGUACCGAGGACCGGUACGGCCGCCACUCGGUUCUCGCGAGGAUGGUCAAAGACUAUCCA
apparent Kd [3]: 19.1 nM
apparent Kd [4]: 16 nM

AGCCGGAUUACGGCCGCCACUGUAGACGUGACGAAAGUCGCGUCAACAUGAGGAUCACCCAUGUACAGGACCGGGUGGUCAGGCG
apparent Kd [3]: 173 nM
apparent Kd [4]: 41.2 nM
